From ChEMBL document CHEMBL1142536, “Synthesis of triazole-linked beta-C-glycosyl dimers as inhibitors of PTP1B” (Bioorg Med Chem, 2008)

Columns and labels:
[1] = target: T1, Tyrosine-protein phosphatase non-receptor type 1 (Homo sapiens) (UniProt P18031); test: Inhibition of human recombinant PTP1B catalytic domain at 20 ug/mL
T1 sequence (whole entry): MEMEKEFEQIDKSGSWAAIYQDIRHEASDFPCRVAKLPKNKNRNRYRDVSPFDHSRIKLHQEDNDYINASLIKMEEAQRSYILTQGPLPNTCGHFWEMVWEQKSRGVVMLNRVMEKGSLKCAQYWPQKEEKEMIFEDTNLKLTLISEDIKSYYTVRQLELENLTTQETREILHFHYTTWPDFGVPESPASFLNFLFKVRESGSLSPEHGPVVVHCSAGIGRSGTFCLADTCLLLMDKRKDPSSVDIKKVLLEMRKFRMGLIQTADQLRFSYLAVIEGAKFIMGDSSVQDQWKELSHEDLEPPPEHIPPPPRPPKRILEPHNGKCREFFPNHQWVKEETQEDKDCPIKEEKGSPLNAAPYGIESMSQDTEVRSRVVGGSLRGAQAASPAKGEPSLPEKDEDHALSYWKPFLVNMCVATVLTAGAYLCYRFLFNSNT
Procedure, shortened: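 Human PTP1B catalytic domain (recombinant) hydrolysing 2 mM pNPP in 50 mM MOPS pH 6.5 at 30 °C. pNP formation followed at 405 nm for 2 min. Initial rate taken from the early linear region. Compounds tested at 20 µg/mL. Result given as percent inhibition.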

[2] = target: T2, Tyrosine-protein phosphatase non-receptor type 1 (Homo sapiens, UniProt P18031); test: Inhibition of human recombinant PTP1B catalytic domain
T2 sequence (P18031 whole entry): T1 sequence (whole entry)
Procedure, shortened: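 Recombinant human PTP1B catalytic domain, 30 nM, with 2 mM pNPP substrate in 50 mM MOPS pH 6.5 at 30 °C. pNP release read continuously at 405 nm for 2 min. Initial rate comes from the early linear part of the curve. Inhibitors diluted around the estimated IC50. IC50 from nonlinear fit of % inhibition vs [I] with a Hill coefficient term.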

Row | inhibition [1] | IC50 [2] | Structure (SMILES)
1 | 8.5% | – | CC(=O)O[C@@H]1[C@@H](OC(C)=O)[C@H](C2=CC(=O)c3ccccc3C2=O)O[C@H](Cn2cc(COC(=O)c3cccc(C(=O)OCc4cn(C[C@H]5O[C@@H](C6=CC(=O)c7ccccc7C6=O)[C@H](OC(C)=O)[C@@H](OC(C)=O)[C@@H]5OC(C)=O)nn4)c3)nn2)[C@H]1OC(C)=O
2 | 95.5% | 720 nM | O=C1C=CC(=O)C([C@@H]2O[C@H](Cn3cc(COC(=O)c4cccc(C(=O)OCc5cn(C[C@H]6O[C@@H](C7=CC(=O)C=CC7=O)[C@H](OC(=O)c7ccccc7)[C@@H](OC(=O)c7ccccc7)[C@H]6OC(=O)c6ccccc6)nn5)c4)nn3)[C@H](OC(=O)c3ccccc3)[C@H](OC(=O)c3ccccc3)[C@H]2OC(=O)c2ccccc2)=C1
3 | 12.5% | – | COc1cc([C@@H]2O[C@H](CN3C=C(COC(=O)c4cccc(C(=O)OCC5=CN(C[C@H]6O[C@@H](c7cc(OC)c8ccccc8c7OC)[C@H](OC(C)=O)[C@@H](OC(C)=O)[C@@H]6OC(C)=O)NN5)c4)NN3)[C@@H](OC(C)=O)[C@H](OC(C)=O)[C@H]2OC(C)=O)c(OC)c2ccccc12
4 | – | 4850 nM | CC(=O)OC[C@H]1O[C@@H](C2=CC(=O)C=CC2=O)[C@H](OC(C)=O)[C@@H](OC(C)=O)[C@@H]1OC(C)=O
5 | 0.8% | – | CC(=O)O[C@H]1[C@@H](OC(C)=O)[C@@H](Cn2cc(COC(=O)c3cccc(C(=O)OCc4cn(C[C@H]5O[C@@H](C6=CC(=O)c7ccccc7C6=O)[C@H](OC(C)=O)[C@@H](OC(C)=O)[C@H]5OC(C)=O)nn4)c3)nn2)O[C@@H](C2=CC(=O)c3ccccc3C2=O)[C@@H]1OC(C)=O
6 | 95.8% | 620 nM | O=C1C=CC(=O)C([C@@H]2O[C@H](Cn3cc(COC(=O)c4cccc(C(=O)OCc5cn(C[C@H]6O[C@@H](C7=CC(=O)C=CC7=O)[C@H](OC(=O)c7ccccc7)[C@@H](OC(=O)c7ccccc7)[C@@H]6OC(=O)c6ccccc6)nn5)c4)nn3)[C@@H](OC(=O)c3ccccc3)[C@H](OC(=O)c3ccccc3)[C@H]2OC(=O)c2ccccc2)=C1
7 | 98.5% | 880 nM | COc1ccc(OC)c([C@@H]2O[C@H](Cn3cc(COC(=O)c4cccc(C(=O)OCc5cn(C[C@H]6O[C@@H](c7cc(OC)ccc7OC)[C@H](OC(=O)c7ccccc7)[C@@H](OC(=O)c7ccccc7)[C@H]6OC(=O)c6ccccc6)nn5)c4)nn3)[C@H](OC(=O)c3ccccc3)[C@H](OC(=O)c3ccccc3)[C@H]2OC(=O)c2ccccc2)c1
8 | 97.8% | 870 nM | COc1ccc(OC)c([C@@H]2O[C@H](Cn3cc(COC(=O)c4cccc(C(=O)OCc5cn(C[C@H]6O[C@@H](c7cc(OC)ccc7OC)[C@H](OC(=O)c7ccccc7)[C@@H](OC(=O)c7ccccc7)[C@@H]6OC(=O)c6ccccc6)nn5)c4)nn3)[C@@H](OC(=O)c3ccccc3)[C@H](OC(=O)c3ccccc3)[C@H]2OC(=O)c2ccccc2)c1
9 | 7.5% | – | COc1cc([C@@H]2O[C@H](CN3C=C(COC(=O)c4cccc(C(=O)OCC5=CN(C[C@H]6O[C@@H](c7cc(OC)c8ccccc8c7OC)[C@H](OC(C)=O)[C@@H](OC(C)=O)[C@H]6OC(C)=O)NN5)c4)NN3)[C@H](OC(C)=O)[C@H](OC(C)=O)[C@H]2OC(C)=O)c(OC)c2ccccc12
